Results taken from ChEMBL document CHEMBL4130626, “α-Arylidene Diacylglycerol-Lactones (DAG-Lactones) as Selective Ras Guanine-Releasing Protein 3 (RasGRP3) Ligands” (J Med Chem, 2018).
Calls of active or inactive are those of the source. The rule behind the calls is not given here.

Key:
[1] = target: T1, RAS guanyl-releasing protein 1 (Homo sapiens) (UniProt O95267); assay: Displacement of [3H]PDBu from full length MBP-tagged human RasGRP1 expressed in Escherichia coli BL21 (DE3) after 5 mins in presence of phosphatidylserine by scintillation counting
T1 sequence (whole entry): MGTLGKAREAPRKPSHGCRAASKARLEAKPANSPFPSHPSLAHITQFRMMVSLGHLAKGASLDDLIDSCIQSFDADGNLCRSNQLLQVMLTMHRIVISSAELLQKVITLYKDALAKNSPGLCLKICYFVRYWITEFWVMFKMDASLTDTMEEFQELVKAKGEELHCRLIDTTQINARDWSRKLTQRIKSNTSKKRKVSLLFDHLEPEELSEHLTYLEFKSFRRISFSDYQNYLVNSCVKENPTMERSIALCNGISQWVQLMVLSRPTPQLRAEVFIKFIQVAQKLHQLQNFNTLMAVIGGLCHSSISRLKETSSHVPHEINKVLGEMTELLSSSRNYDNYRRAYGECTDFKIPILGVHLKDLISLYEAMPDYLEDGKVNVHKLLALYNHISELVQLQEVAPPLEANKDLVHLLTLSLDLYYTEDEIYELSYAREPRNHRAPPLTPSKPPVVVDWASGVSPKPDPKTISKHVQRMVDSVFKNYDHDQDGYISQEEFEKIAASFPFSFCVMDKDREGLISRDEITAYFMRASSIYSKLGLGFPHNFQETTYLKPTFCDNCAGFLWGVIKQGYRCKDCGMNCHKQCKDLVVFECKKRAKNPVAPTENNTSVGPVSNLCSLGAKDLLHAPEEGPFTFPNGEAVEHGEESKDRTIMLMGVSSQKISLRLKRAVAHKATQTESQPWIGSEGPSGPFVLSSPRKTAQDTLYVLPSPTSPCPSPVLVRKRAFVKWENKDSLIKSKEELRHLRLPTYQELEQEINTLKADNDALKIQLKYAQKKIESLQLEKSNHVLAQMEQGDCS
Procedure, shortened: (§1)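 Competition of [3H]PDBu binding by polyethylene glycol precipitation, with 100 µg/ml phosphatidylserine and ≤0.003% Triton X-100, 5 min at 37 °C. Proteins: full-length purified human PKCα, PKCε; full-length RasGRP1; MBP-RasGRP3 from E. coli BL21(DE3) induced with 0.3 mM IPTG 6 h at room temperature. Ki mean ± SEM of ≥2 experiments, triplicate points.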

[2] = target: T2, RAS guanyl-releasing protein 1 (Homo sapiens, UniProt O95267); assay: Activation of GFP-tagged RasGRP1 (unknown origin) expressed in HEK293 cells after 30 mins by immunoblot method; type: cell-based
T2 sequence (O95267 whole entry): T1 sequence (whole entry)
Procedure, shortened: (§2)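 Cells expressing GFP-RasGRP1/3 (HEK293 or LNCaP, 48 h after plating, transfected; expression checked by fluorescence 24-48 h later) or Ramos with endogenous RasGRP3 treated with half-log increasing concentrations (max 10 µM), 1000 nM PMA or DMSO, 37 °C, 30 min, 5% CO2. RasGTP by Raf1 RBD bead pulldown and anti-Pan-Ras immunoblot; pERK by western blot. Band intensities normalized to 1000 nM PMA; EC50 from n = 3.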

[3] = target: T3, Ras guanyl-releasing protein 3 (Homo sapiens, UniProt Q8IV61); assay: Activation of GFP-tagged RasGRP3 (unknown origin) expressed in HEK293 cells after 30 mins by immunoblot method; type: cell-based
T3 sequence (Q8IV61 whole entry): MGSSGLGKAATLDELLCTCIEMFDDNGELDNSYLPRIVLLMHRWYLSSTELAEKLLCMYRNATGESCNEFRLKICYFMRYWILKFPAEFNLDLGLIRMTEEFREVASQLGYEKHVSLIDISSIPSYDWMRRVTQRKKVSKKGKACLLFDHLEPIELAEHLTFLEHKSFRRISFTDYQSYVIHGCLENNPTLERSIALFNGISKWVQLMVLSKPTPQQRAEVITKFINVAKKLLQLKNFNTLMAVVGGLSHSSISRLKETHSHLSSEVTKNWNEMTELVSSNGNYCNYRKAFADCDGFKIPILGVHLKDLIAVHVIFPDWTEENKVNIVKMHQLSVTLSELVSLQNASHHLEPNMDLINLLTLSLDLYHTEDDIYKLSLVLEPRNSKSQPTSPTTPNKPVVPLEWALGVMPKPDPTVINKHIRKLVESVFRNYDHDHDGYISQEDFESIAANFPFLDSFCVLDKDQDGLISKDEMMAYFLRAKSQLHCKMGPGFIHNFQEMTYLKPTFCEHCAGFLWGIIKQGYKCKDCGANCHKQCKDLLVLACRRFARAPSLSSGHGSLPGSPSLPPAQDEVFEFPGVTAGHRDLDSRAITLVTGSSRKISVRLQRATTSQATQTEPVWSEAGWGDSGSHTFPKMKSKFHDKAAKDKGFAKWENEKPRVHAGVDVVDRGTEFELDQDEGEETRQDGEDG
Procedure, shortened: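 HEK293 cells grown in EMEM + 10% FBS, transfected after 48 h with GFP-RasGRP3 (Lipofectamine Plus). Treated 30 min at 37 °C, 5% CO2, with half-log increasing concentrations up to 10 µM, 1000 nM PMA or DMSO. Active Ras pulled down from lysates on Raf1-RBD agarose (60 min, 4 °C), immunoblotted with anti-Pan-Ras. Band intensity normalised to 1000 nM PMA. EC50 is the mean of n = 3.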

[4] = target: T3, Ras guanyl-releasing protein 3; assay: Activation of GFP-tagged RasGRP3 (unknown origin) expressed in human LNCAP cells after 30 mins by immunoblot method; type: cell-based; procedure, shortened: as §2
[5] = target: T3, Ras guanyl-releasing protein 3; assay: Activation of RasGRP3 in human Ramos cells after 30 mins by immunoblot method; type: cell-based; procedure, shortened: as §2
Homo sapiens [6] = species on record: Homo sapiens; assay: Selectivity ratio of EC50 for PKCdelta (unknown origin) expressed in HEK293 cells harboring GFP-tagged RasGRP3 to EC50 for GFP-tagged RasGRP3 (unknown origin) expressed in HEK293 cells; type: cell-based
Procedure, shortened: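 One EC50 comes from PKCδ S299 phosphorylation on immunoblot, the other from Ras-GTP pulled down on Raf1-RBD. Both signals normalised to 1000 nM PMA. EC50s above 10 µM are extrapolated.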

Homo sapiens [7] = species on record: Homo sapiens; assay: Selectivity ratio of EC50 for PKCdelta (unknown origin) expressed in human LNCAP cells harboring GFP-tagged RasGRP1 to EC50 for GFP-tagged RasGRP1 (unknown origin) expressed in human LNCAP cells; type: cell-based
Homo sapiens [8] = species on record: Homo sapiens; assay: Selectivity ratio of EC50 for PKCdelta (unknown origin) expressed in human LNCAP cells harboring GFP-tagged RasGRP3 to EC50 for GFP-tagged RasGRP3 (unknown origin) expressed in human LNCAP cells; type: cell-based
Homo sapiens [9] = species on record: Homo sapiens; assay: Selectivity ratio of EC50 for PKCdelta (unknown origin) expressed in human LNCAP cells harboring GFP-tagged RasGRP1 to EC50 for GFP-tagged RasGRP1 (unknown origin) expressed in human LNCAP cells assessed as ERK1/2 phosphorylation; type: cell-based
[10] = target: T4, Ras guanyl-releasing protein 3 (Homo sapiens) (UniProt Q8IV61); assay: Displacement of [3H]PDBu from full length MBP-tagged human RasGRP3 expressed in Escherichia coli BL21 (DE3) after 5 mins in presence of phosphatidylserine by scintillation counting; procedure, shortened: as §1
T4 sequence (whole entry): T3 sequence (Q8IV61 whole entry)

inhibition [1]: Active
EC50 [2]: 0.86 µM
EC50 [3]: 1.83 µM
EC50 [4]: 0.64 µM
EC50 [5]: 0.86 µM
inhibition [10]: Active
Structure (SMILES): Cn1cc(/C=C2\CC(CO)(COC(=O)C(C)(C)C)OC2=O)c2ccccc21 (stereo not given)
Ratio EC50 (Homo sapiens [6]): 9.2
Ratio EC50 (Homo sapiens [7]): 8.3
Ratio EC50 (Homo sapiens [8]): 12.9
Ratio EC50 (Homo sapiens [9]): 2.2
